Measurements taken from PMC7511286 (European Journal of Drug Metabolism and Pharmacokinetics, 2020).
Marks after values point to notes of the source that are not given here.

Tests used:
[1] = SAD study: safety and tolerability; type: in vivo, human
How it was run: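 Healthy males aged 18–55 took oral tablets. Treatment-emergent AEs were recorded by clinical evaluation. Vital signs (blood pressure, pulse), 12-lead and Holter ECG, physical examination, and urine and plasma laboratory tests were also assessed. AEs of special interest were hematuria and retroperitoneal colicky pain with suspected or confirmed nephrolithiasis. Subjects were hospitalized around dosing.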

[2] = MAD study: multiple ascending oral dose pharmacokinetics; type: in vivo, human
How it was run: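 Healthy males took oral tablets once daily for 14 days after an overnight fast of at least 8 h, continued 1 h on profile days. Plasma was sampled 0.5–24 h after the day 0 dose, as troughs, and 0.5–72 h after the day 13 dose. LC-MS/MS used ESI−, LLOQ 0.1 μg/ml. AUC was by linear-log trapezoid. CL/F = dose/AUC0–24; RAAUC = AUC0–24 (day 13–14)/AUC0–24 (day 0–1).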

[3] = Day 13, 30 mg once daily, n = 12, geometric mean (geometric %CV)
[4] = Day 13, 40 mg once daily, n = 12, geometric mean (geometric %CV)
[5] = Day 13, 50 mg once daily not pre-dosed, n = 8, geometric mean (geometric %CV)
[6] = Day 13, 50 mg once daily pre-dosed, n = 8, geometric mean (geometric %CV)
[7] = Day 13–14 / Day 0–1, 30 mg once daily, n = 12, geometric mean (geometric %CV)

In the case of `COc1cccc(-c2ccc(NC(=O)C3=C(C(=O)O)CCC3)c(F)c2)c1` [IMU-838, vidofludimus calcium], the “TEAE Flatulence: subjects having the event” value ([1]; 10 mg fasted, n = 6) is reported as 1 (16.7) N (%), the “TEAE Headache: subjects having the event” value ([1]; 10 mg fasted, n = 6) is reported as 1 (16.7) N (%) and the “TEAE Micturition urgency: number of events” value ([1]; 10 mg fasted, n = 6) is reported as 1. The “TEAE Micturition urgency: subjects having the event” value ([1]; 10 mg fasted, n = 6) was 1 (16.7) N (%), the “TEAE Viral upper respiratory tract infection: number of events” value ([1]; 10 mg fasted, n = 6) was 2 and the “TEAE Viral upper respiratory tract infection: subjects having the event” value ([1]; 10 mg fasted, n = 6) was 2 (33.3) N (%). The “TEAEs Total: number of events” value ([1]; 10 mg fasted, n = 6) was 5, the “TEAEs Total: subjects having the event” value ([1]; 10 mg fasted, n = 6) was 3 (50.0) N (%) and the “TEAE Epistaxis: subjects having the event” value ([1]; 10 mg fed, n = 6) was 1 (16.7) N (%). The “TEAEs Total: number of events” value ([1]; 10 mg fed, n = 6) was 1, the “TEAEs Total: subjects having the event” value ([1]; 10 mg fed, n = 6) was 1 (16.7) N (%) and the “TEAE Headache: subjects having the event” value ([1]; 20 mg fasted, n = 6) was 1 (16.7) N (%). For the same molecule, the “TEAEs Total: number of events” value ([1]; 20 mg fasted, n = 6) was 1, the “TEAEs Total: subjects having the event” value ([1]; 20 mg fasted, n = 6) was 1 (16.7) N (%) and the “TEAE Opiates positive: number of events” value ([1]; 30 mg fasted, n = 6) was 1. The “TEAE Opiates positive: subjects having the event” value ([1]; 30 mg fasted, n = 6) was 1 (16.7) N (%), the “TEAEs Total: number of events” value ([1]; 30 mg fasted, n = 6) was 1 and the “TEAEs Total: subjects having the event” value ([1]; 30 mg fasted, n = 6) was 1 (16.7) N (%). The “TEAE Rhinitis: subjects having the event” value ([1]; 40 mg fasted, n = 5) was 1 (20.0) N (%), the “TEAEs Total: number of events” value ([1]; 40 mg fasted, n = 5) was 1 and the “TEAEs Total: subjects having the event” value ([1]; 40 mg fasted, n = 5) was 1 (20.0) N (%). The “AEs of special interest (hematuria, retroperitoneal colicky pain)” value ([1]; all single doses) was “no AEs of special interest were observed”, the “total number of TEAEs” value ([1]; all single doses, 12 subjects) was “nine” and the tolerability ([1]; single oral doses 10–40 mg) was “well tolerated”. For the same molecule, the Cmax ([2]; Day 0, 30 mg, n = 12, geometric mean (geometric %CV)) was 3.979 (39.5) μg/ml, the Cmax ([2]; Day 0, 40 mg, n = 12, geometric mean (geometric %CV)) was 5.805 (32.3) μg/ml and the Cmax ([2]; Day 0, 50 mg not pre-dosed, n = 8, geometric mean (geometric %CV)) was 5.016 (51.1) μg/ml. For the same molecule, the “AUC0–t” value [2, 3] was 188.554 (30.3) μg·h/ml, the CL/F [2, 3] was 4.985 (25.0) ml/min and the Cmax [2, 3] was 6.543 (25.8) μg/ml. The “AUC0–t” value [2, 4] was 284.959 (25.3) μg·h/ml, the CL/F [2, 4] was 4.201 (22.6) ml/min and the Cmax [2, 4] was 10.911 (20.2) μg/ml. For the same molecule, the CL/F ([2]; Day 13, 50 mg once daily all, n = 16, geometric mean (geometric %CV)) was 5.008 (20.9) ml/min, the “AUC0–t” value [2, 5] was 310.301 (32.7) μg·h/ml and the CL/F [2, 5] was 4.982 (27.3) ml/min. The Cmax [2, 5] was 10.841 (21.5) μg/ml, the “AUC0–t” value [2, 6] was 304.154 (16.1) μg·h/ml and the CL/F [2, 6] was 5.034 (14.1) ml/min. The Cmax [2, 6] was 10.725 (20.1) μg/ml, the “RAAUC (accumulation ratio for AUC0–24)” value [2, 7] was 1.958 (24.4) and the “RACmax (accumulation ratio for Cmax)” value [2, 7] was 1.644 (37.6). The “RAAUC (accumulation ratio for AUC0–24)” value ([2]; Day 13–14 / Day 0–1, 40 mg once daily, n = 9, geometric mean, geometric %CV 23.1) was 2.077^e (23.1), the “RACmax (accumulation ratio for Cmax)” value ([2]; Day 13–14 / Day 0–1, 40 mg once daily, n = 12, geometric mean (geometric %CV)) was 1.880 (30.1) and the AUC(0-t) ([2]; male, human, plasma, oral, 30 mg, AUC0–24, Day 0, 30 mg, n = 12, geometric mean (geometric %CV)) was 51200 ng·h/mL. It also gave an AUC(0-t) ([2]; male, human, plasma, oral, 30 mg, AUC0–t, geometric mean, Day 0, 30 mg) of 51100 ng·h/mL, a Cmax ([2]; male, human, plasma, oral, 30 mg, Cmax, Day 0, 30 mg, n = 12, geometric mean (geometric %CV)) of 3980 ng/mL and a Tmax ([2]; male, human, plasma, oral, 30 mg, tmax, Day 0, 30 mg, n = 12, median (minimum–maximum)) of 3 h. It also gave an AUC(0-t) ([2]; male, human, plasma, oral, 40 mg, AUC0–t, geometric mean, Day 0, 40 mg) of 71700 ng·h/mL, a Cmax ([2]; male, human, plasma, oral, 40 mg, Cmax, Day 0, 40 mg, n = 12, geometric mean (geometric %CV)) of 5810 ng/mL and a Tmax ([2]; male, human, plasma, oral, 40 mg, tmax, Day 0, 40 mg, n = 12, median (minimum–maximum)) of 3 h. It also gave an AUC(0-t) ([2]; male, human, plasma, oral, 50 mg, AUC0–24, Day 0, 50 mg not pre-dosed, n = 8, geometric mean (geometric %CV)) of 67100 ng·h/mL, an AUC(0-t) ([2]; male, human, plasma, oral, 50 mg, AUC0–t, geometric mean, Day 0, 50 mg not pre-dosed) of 66700 ng·h/mL and a Cmax ([2]; male, human, plasma, oral, 50 mg, Cmax, Day 0, 50 mg all, n = 16, geometric mean (geometric %CV)) of 6040 ng/mL. For the same molecule, the Cmax ([2]; male, human, plasma, oral, 50 mg, Cmax, Day 0, 50 mg not pre-dosed, n = 8, geometric mean (geometric %CV)) was 5020 ng/mL, the Cmax ([2]; male, human, plasma, oral, 50 mg, Cmax, Day 0, 50 mg pre-dosed, n = 8, geometric mean (geometric %CV)) was 7260 ng/mL and the Tmax ([2]; male, human, plasma, oral, 50 mg, tmax, Day 0, 50 mg all, n = 16, median (minimum–maximum)) was 2 h. For the same molecule, the Tmax ([2]; male, human, plasma, oral, 50 mg, tmax, Day 0, 50 mg not pre-dosed, n = 8, median (minimum–maximum)) was 3 h, the Tmax ([2]; male, human, plasma, oral, 50 mg, tmax, Day 0, 50 mg pre-dosed, n = 8, median (minimum–maximum)) was 2 h and the Tmax ([2]; male, human, plasma, oral, median tmax, range over groups, Day 0) was 2 to 3 h. The “accumulation factor for multiple daily dosing” value ([2]; multiple once-daily dosing) was “approximately 2” and the “dose dependence of plasma pharmacokinetics” value ([2]; repeated oral 30 to 50 mg, fasted) was “dose-proportional”.
